# Assay results from paper PMC3525873 (British Journal of Pharmacology, 2012).
# Legend:
# TRPC6 = target: T1, TRPC6 (Mus musculus, UniProt Q61143); experiment: Fura-2 Ca2+ entry in HEK293 cells overexpressing GFP-TRPC6; type: cell-based, murine
# T1 sequence (Q61143 1-930): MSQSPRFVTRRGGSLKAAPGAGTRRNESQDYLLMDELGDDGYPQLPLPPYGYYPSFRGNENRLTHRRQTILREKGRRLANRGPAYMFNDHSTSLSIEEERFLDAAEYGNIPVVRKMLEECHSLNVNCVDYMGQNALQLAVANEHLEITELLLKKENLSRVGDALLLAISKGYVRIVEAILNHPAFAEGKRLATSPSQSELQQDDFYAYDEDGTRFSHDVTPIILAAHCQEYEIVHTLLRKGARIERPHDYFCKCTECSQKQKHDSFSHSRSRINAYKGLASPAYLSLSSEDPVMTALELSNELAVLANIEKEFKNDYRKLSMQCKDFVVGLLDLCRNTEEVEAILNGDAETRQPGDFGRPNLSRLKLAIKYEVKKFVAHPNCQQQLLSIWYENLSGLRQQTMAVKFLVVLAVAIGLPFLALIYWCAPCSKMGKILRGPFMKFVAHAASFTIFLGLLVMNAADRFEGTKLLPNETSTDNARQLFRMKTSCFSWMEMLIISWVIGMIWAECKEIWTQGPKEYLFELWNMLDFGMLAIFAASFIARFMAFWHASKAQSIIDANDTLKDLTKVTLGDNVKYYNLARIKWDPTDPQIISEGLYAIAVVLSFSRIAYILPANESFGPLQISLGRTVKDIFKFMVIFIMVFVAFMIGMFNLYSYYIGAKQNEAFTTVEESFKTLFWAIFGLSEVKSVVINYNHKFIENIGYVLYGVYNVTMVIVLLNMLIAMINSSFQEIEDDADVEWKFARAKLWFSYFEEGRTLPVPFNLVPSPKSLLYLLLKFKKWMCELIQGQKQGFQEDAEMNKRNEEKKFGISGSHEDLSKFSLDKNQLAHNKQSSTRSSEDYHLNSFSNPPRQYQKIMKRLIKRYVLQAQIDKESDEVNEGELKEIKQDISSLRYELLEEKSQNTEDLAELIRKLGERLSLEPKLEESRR
# NFAT = experiment: GFP-NFAT translocation in RBL-2H3 cells; type: cell-based; conditions: 10 μM, thapsigargin 1 μM then 2 mM Ca2+ re-addition
# Method in brief: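 RBL-2H3 cells electroporated with GFP-NFAT (20 μg DNA, 300 V, 275 μF) 12–18 h beforehand, on coverslips. In nominally Ca2+-free buffer, stores depleted with 1 μM thapsigargin for 5 min, then 2 mM CaCl2 added. Test compound at 10 μM in all buffers. Basal taken before depletion. Cells fixed in paraformaldehyde with DAPI-stained nuclei. Nuclear/cytosolic GFP intensity ratio measured; ≥18 cells per condition.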
# TRPC3 = target: T2, TRPC3 (Homo sapiens, UniProt Q13507); experiment: Patch-clamp of TRPC3 currents in HEK293 cells transiently expressing TRPC3; type: cell-based
# T2 sequence (Q13507 74-921 limits assumed): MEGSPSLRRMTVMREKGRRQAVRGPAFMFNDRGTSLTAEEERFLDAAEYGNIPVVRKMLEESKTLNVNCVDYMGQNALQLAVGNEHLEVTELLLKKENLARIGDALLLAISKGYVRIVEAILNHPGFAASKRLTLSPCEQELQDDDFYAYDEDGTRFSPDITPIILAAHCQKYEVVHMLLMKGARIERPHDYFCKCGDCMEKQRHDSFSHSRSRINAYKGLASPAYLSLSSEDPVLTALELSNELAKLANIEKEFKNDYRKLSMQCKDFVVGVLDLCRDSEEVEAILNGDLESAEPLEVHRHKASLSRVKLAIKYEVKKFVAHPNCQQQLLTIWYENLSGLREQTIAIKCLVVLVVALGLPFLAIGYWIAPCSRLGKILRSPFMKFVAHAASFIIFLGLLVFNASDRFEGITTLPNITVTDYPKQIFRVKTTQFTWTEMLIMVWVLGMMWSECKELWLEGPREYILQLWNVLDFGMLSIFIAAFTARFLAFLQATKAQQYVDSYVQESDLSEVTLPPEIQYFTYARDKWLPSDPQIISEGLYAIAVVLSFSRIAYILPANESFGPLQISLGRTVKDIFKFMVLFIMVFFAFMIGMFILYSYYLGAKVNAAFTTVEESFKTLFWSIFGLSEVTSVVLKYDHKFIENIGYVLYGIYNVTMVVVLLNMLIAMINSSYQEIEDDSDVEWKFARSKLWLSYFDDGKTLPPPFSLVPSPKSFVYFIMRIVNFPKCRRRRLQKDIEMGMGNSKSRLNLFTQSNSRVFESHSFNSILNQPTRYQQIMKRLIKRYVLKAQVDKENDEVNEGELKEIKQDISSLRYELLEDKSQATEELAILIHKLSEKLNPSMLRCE
# [1] = target: CRAC currents in native RBL-2H3 cells (Rattus norvegicus, UniProt Q5M848); experiment: Patch-clamp of CRAC currents in native RBL-2H3 cells; type: cell-based
# Chain of CRAC currents in native RBL-2H3 cells (Q5M848 whole entry): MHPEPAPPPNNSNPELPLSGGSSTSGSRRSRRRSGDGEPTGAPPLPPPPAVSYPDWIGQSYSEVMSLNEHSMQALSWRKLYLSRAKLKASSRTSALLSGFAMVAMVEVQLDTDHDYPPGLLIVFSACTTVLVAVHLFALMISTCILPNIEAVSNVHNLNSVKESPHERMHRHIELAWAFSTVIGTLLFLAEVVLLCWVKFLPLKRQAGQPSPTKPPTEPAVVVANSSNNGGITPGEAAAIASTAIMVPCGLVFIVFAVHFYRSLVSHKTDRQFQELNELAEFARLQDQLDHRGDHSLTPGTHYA
# Method in brief: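 Whole-cell recording of native RBL-2H3 cells at room temperature. Stores depleted passively by 20 mM EGTA in the Cs-methanesulphonate pipette solution (pH 7.2). Bath contained 20 mM CaCl2 (pH 7.4). Ramps from −90 to +90 mV over 1 s, holding +30 mV. Test compound at 3 μM, pre-incubated or applied acutely. Net current (minus basal) read at −85 mV 300 s after break-in; n ≥ 6 cells.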
# [2] = target: STIM1/Orai1-mediated SOCE (Rattus norvegicus, UniProt Q5M848); experiment: Fura-2 Ca2+ re-addition, thapsigargin-depleted native RBL-2H3 cells; type: cell-based
# Chain of STIM1/Orai1-mediated SOCE (Q5M848 whole entry, the tested form may be a part): as the sequence (Q5M848 whole entry) above
# Method in brief: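 Native RBL-2H3 cells were loaded with 2 μM Fura-2-AM for 45 min and perfused in Ca2+-free extracellular solution at room temperature. Stores depleted with 1 μM thapsigargin for 5 min. Test compound present ≥5 min before and throughout. Ca2+ entry evoked by 2 mM Ca2+ re-addition; 340/380 nm ratio read (510 nm emission). Inhibition expressed as % of control peak entry. IC50 by 4-parameter logistic fit; 3–5 experiments, 29–80 cells.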
smiles,measurement,setting,value
"O=C(Nc1ccc(-n2nc(C(F)(F)F)cc2C(F)(F)F)cc1)c1ccncc1F [Pyr6, N-(4-(3,5-bis(trifluoromethyl)-1H-pyrazole-1-yl)phenyl)-3-fluoroisonicotinamide]",IC50,TRPC6,> 10 µM
same,Effect on NFAT translocation,NFAT,clearly inhibited NFAT translocation
same,TRPC3 currents remaining,"TRPC3; 3 μM, percent of control",52%
same,Effect on CRAC Ca2+ entry-mediating conductance,[1]; 3 μM pre-incubation,completely inhibiting CRAC currents
same,"Higher potency in SOCE model than in TRPC3-ROCE model, orders of magnitude",[2]; RBL-2H3 SOCE vs TRPC3 ROCE,1.58 OM
same,Higher potency in SOCE model than in TRPC3-ROCE model,"[2]; ratio of IC50 values, RBL-2H3 SOCE vs TRPC3 ROCE",37 fold
"Cc1ccc(S(=O)(=O)Nc2ccc(-n3nc(C(F)(F)F)cc3C(F)(F)F)cc2)cc1 [Pyr10, N-(4-(3,5-bis(trifluoromethyl)-1H-pyrazole-1-yl)phenyl)-4-methylbenzenesulfonamide]",IC50,TRPC6,> 10 µM
same,Effect on NFAT translocation,NFAT,failed to suppress NFAT activation significantly
same,Effect on TRPC3 Ca2+ entry-mediating conductance,"TRPC3; 3 μM pre-incubation, carbachol",eliminated TRPC3 currents
same,Effect on OAG-induced TRPC3 membrane currents,"TRPC3; 3 μM, OAG 100 μM",potently blocks DAG-mediated TRPC3 membrane currents
same,inhibition at 3 µM,"[1]; RBL-2H3, read-out: Inhibition of CRAC currents",~50%
same,Reduction of Ca2+ entry (Orai-mediated),[2]; 3 μM,30%
